Measured values reported in ChEMBL document CHEMBL5108057, “Development of MAO-A and 5-HT2AR Dual Inhibitors with Improved Antidepressant Activity” (J Med Chem, 2022).
Activity calls are given as the source filed them. The calls are words filed in the database; no cut-off is given here.

Columns and labels:
[1] = Toxicity in mouse assessed as toxic effect on spleen at 10 to 20 mg/kg by H and E staining based assay; assay type: organism-based; conditions: in vivo, dose 10-20 mg/kg
Method in brief: (§1)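 Mice given compound at 10 or 20 mg/kg, with fluoxetine 20 mg/kg as comparator. Paraffin tissue sections of 4 μm were cut. Staining: hematoxylin 5 min, 75% HCl-ethanol differentiation 30 s, eosin 2 min. Organs (liver, kidney, lung, heart, spleen) examined at ×400; hippocampus (CA1, CA3, DG) at ×200.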

[2] = Half life in Sprague-Dawley rat at 2 mg/kg, iv measured upto 1440 mins by LC-MS/MS analysis; assay type: ADME, organism-based; conditions: in vivo
[3] = Cmax in Sprague-Dawley rat at 2 mg/kg, iv measured upto 1440 mins by LC-MS/MS analysis; assay type: ADME, organism-based; design: time < 1440 min, dose 2 mg/kg, route iv; conditions: in vivo
[4] = target: T1, Amine oxidase [flavin-containing] B (Homo sapiens, UniProt P27338); experiment: Inhibition of MAO-B (unknown origin) using p-tyramine as substrate preincubated for 15 mins followed by substrate addition and measured after 15 mins by Amplex red fluorescence based microplate reader assay
T1 sequence (P27338 whole entry): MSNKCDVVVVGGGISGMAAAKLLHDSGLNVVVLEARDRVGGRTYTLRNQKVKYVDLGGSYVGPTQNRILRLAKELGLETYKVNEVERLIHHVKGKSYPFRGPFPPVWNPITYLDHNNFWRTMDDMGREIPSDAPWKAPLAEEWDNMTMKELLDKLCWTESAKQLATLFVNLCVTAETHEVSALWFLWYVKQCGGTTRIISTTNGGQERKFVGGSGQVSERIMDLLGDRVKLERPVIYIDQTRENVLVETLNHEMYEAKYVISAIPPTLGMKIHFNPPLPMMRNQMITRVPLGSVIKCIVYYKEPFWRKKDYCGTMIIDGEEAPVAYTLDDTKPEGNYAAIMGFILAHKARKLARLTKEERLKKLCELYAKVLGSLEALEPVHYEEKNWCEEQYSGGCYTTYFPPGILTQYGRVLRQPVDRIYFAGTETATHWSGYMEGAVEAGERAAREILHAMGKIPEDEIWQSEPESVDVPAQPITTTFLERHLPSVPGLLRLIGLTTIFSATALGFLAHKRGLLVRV

[5] = AUC(0 to infinity) in Sprague-Dawley rat at 2 mg/kg, iv measured upto 1440 mins by LC-MS/MS analysis; assay type: ADME, organism-based; design: dose 2 mg/kg, time < 1440 min, route iv; conditions: in vivo
[6] = system: PC-12; experiment: Neurocytoprotective activity against CORT-induced damage in rat PC-12 cells at 0.5 uM measured after 24 hrs by MTT assay; assay type: functional, cell-based
Method in brief: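 PC12 cells seeded at 5 × 10^4 cells/mL for 24 h. Medium was then replaced with compound (0.5–4.0 μM) plus 500 μM CORT (DMSO <1%) for 24 h. Viability was measured by MTT relative to the CORT model group.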

[7] = target: T2, Amine oxidase [flavin-containing] A (Homo sapiens, UniProt P21397); experiment: Inhibition of MAO-A (unknown origin) using p-tyramine as substrate preincubated for 15 mins followed by substrate addition and measured after 15 mins by Amplex red fluorescence based microplate reader assay
T2 sequence (P21397 whole entry): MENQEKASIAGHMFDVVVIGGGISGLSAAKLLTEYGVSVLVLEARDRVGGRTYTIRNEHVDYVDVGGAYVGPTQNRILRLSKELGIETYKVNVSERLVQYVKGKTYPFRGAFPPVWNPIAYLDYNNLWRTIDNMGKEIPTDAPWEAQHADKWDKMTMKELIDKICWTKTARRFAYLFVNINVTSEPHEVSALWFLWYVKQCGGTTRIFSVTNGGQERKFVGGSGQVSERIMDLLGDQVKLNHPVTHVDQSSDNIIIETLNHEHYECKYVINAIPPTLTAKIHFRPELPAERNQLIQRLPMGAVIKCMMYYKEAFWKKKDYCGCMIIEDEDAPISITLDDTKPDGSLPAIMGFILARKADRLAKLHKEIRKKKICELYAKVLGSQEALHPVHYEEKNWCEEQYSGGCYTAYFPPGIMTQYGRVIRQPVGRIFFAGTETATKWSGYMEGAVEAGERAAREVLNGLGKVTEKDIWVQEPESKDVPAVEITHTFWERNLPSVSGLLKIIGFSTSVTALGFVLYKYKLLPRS

[8] = system: Mus musculus; experiment: Antidepressant activity in chronic unpredictable mild stress ICR mouse model assessed as decrease in immobility time at 10 to 20 mg/kg measured after 2 weeks by tail suspension test; assay type: functional, organism-based; conditions: dose 10-20 mg/kg
Method in brief: (§2)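 ICR mice received CUMS for 4 weeks: 11 stressors given randomly twice daily, 42 days in total. OFT: 5 min session scoring distance, speed, rearing and dejection. FST/TST: 6 min, with immobility scored over the last 4 min. Sucrose preference test was also run. Mean ± SD, n = 6.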

[9] = system: Mus musculus; experiment: Antidepressant activity in reserpine-induced ICR mouse model assessed as improvement in depression like behavior at 10 mg/kg pretreated with reserpine for 3 days followed by compound addition for 1 week by open field test; assay type: functional, organism-based; conditions: time 1.0 weeks
Method in brief: (§3)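 Body weight was recorded daily. OFT: 5 min session scoring distance, speed, rearing and dejection. FST and TST: 6 min, with immobility scored over the last 4 min. Mean ± SD, n = 6; one-way ANOVA and t-test.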

[10] = system: Mus musculus; experiment: Antidepressant activity in reserpine-induced ICR mouse model assessed as reduction in immobility time at 10 to 20 mg/kg pretreated with reserpine for 3 days followed by compound addition on day 4 to 10 by tail suspension test; assay type: functional, organism-based; conditions: dose 10-20 mg/kg, time 6.0 day; method in brief: as §3
[11] = system: Mus musculus; experiment: Antidepressant activity in reserpine-induced ICR mouse model assessed as increase in mobility at 10 to 20 mg/kg pretreated with reserpine for 3 days followed by compound addition for 1 week by open field test; assay type: functional, organism-based; conditions: dose 10-20 mg/kg, time 1.0 weeks; method in brief: as §3
[12] = Clearance in Sprague-Dawley rat at 10 mg/kg, IG measured upto 1440 mins by LC-MS/MS analysis; assay type: ADME, organism-based; conditions: in vivo, po
[13] = Toxicity in mouse assessed as toxic effect on kidney at 10 to 20 mg/kg by H and E staining based assay; assay type: organism-based; conditions: in vivo, dose 10-20 mg/kg; method in brief: as §1
[14] = AUC(0 to infinity) in Sprague-Dawley rat at 10 mg/kg, IG measured upto 1440 mins by LC-MS/MS analysis; assay type: ADME, organism-based; design: time < 1440 min, dose 10 mg/kg, route ig; conditions: in vivo, po
[15] = species on record: Danio rerio; experiment: Antidepressant activity in reserpine-induced zebrafish AB depression model assessed as increase in distance traveled at 0.1 to 1 uM pretreated for 40 mins with reserpine followed by compound addition and measured for 7 days by open field test; assay type: functional, organism-based; conditions: dose 0.1-1 µM, time 7.0 day
Method in brief: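 Zebrafish were exposed to 10 mg/L reserpine for 40 min. Compound (0.1, 0.5, 1 μM) or fluoxetine (1 μM) was given 24 h later for 7 days. Fish kept at 28.5 °C on a 14 h light/10 h dark cycle. Open-field and novel tank tests were video-tracked for distance, velocity, immobility and time in the top. Mean ± SD, n = 6.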

[16] = system: Mus musculus; experiment: Antidepressant activity in chronic unpredictable mild stress ICR mouse model assessed as reduction in depression-like behavior at 10 mg/kg administered for 2 weeks by open field test; assay type: functional, organism-based; method in brief: as §2
[17] = AUC(0 to 24 hrs) in Sprague-Dawley rat at 2 mg/kg, iv measured upto 1440 mins by LC-MS/MS analysis; assay type: ADME, organism-based; design: dose 2 mg/kg, time < 1440 min, route iv; conditions: in vivo

Question: With O=C1c2ccccc2-c2nccc3cc(OCCCCCN4CCN(c5ccccc5F)CC4)cc1c23 as the molecule, how does the Activity [1] read?
Answer: The Activity was “Non-Toxic”.

Question: And the half-life [2]?
Answer: Its half-life is 6.31 h.

Question: What about the Cmax [3] of the same molecule?
Answer: The Cmax was 673 ng/mL.

Question: What about the IC50 [4] of the same molecule?
Answer: Its IC50 is 1050 nM.

Question: And the AUC(0-inf) [5]?
Answer: Its AUC(0-inf) is 2320 ng·h/mL.

Question: What about the Activity [6] of the same molecule?
Answer: Its Activity is “Active”.

Question: What about the IC50 [7] of the same molecule?
Answer: Its IC50 is 4 nM.

Question: What about the Activity [8] of the same molecule?
Answer: Its Activity is “Active”.

Question: What about the Activity [9] of the same molecule?
Answer: The Activity was “Active”.

Question: And the Activity [10]?
Answer: Its Activity is “Active”.

Question: And the Activity [11]?
Answer: Its Activity is “Active”.

Question: And the CL/F [12]?
Answer: Its CL/F is 346 mL/min/kg.

Question: What about the Activity [13] of the same molecule?
Answer: The Activity was “Non-Toxic”.

Question: And the AUC(0-inf) [14]?
Answer: The AUC(0-inf) was 504 ng·h/mL.

Question: What about the Activity [15] of the same molecule?
Answer: Its Activity is “Active”.

Question: And the Activity [16]?
Answer: Its Activity is “Active”.

Question: What about the AUC(0-t) at 24 h [17] of the same molecule?
Answer: Its AUC(0-t) at 24 h is 2230 ng·h/mL.
